Series [1] can be described thus: Cytotoxicity against MDBK cells after 3 days by MTS/PMS assay. The format is cell-based, Bos taurus. Particulars: cattle. In a few lines:
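MDBK cells seeded at 1 × 10^4 per well in MEM-FBS; serial compound dilutions added 24 h later (DMSO stocks 1 mg/mL). Cells proliferated 3 days at 37 °C. MTS/PMS was then added for 3 h at 37 °C and absorbance read at 490 nm. Viability is the percentage of untreated-cell absorbance. CC50 = 50% inhibition of proliferation, logarithmic interpolation from dose-response curves.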

The test system of series [2] is Bovine viral diarrhea virus 1. The series is described as follows: Antiviral activity against bovine viral diarrhoea virus type-1 NADL in MDBK cells assessed as inhibition of virus-induced cytopathic effect. The format is functional, organism-based. Particulars: Bovine viral diarrhea virus isolates and strains. In a few lines: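 MDBK cells seeded at 1 × 10^4 per well in MEM-FBS, 24 h at 37 °C, 5% CO2; medium replaced with serial compound dilutions (DMSO stocks 1 mg/mL), then BVDV inoculum giving >80% CPE by 3 days at 37 °C. Uninfected and virus-only controls on each plate. Read-out is MTS/PMS in MEM-DHS, absorbance 490 nm. EC50 = 50% protection against CPE, logarithmic interpolation from dose-response curves.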

Series [3] is described as follows: Selectivity index, ratio of CC50 for MDBK cells to EC50 for bovine viral diarrhoea virus type-1 NADL. It counts as toxicity, cell-based. Particulars: cattle, read-out: Ratio CC50/EC50. In a few lines:
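Ratio of CC50 to EC50. CC50 comes from a 3-day MTS/PMS proliferation assay on MDBK cells. EC50 comes from protection of MDBK cells against NADL-strain cytopathic effect after 3 days, read by MTS/PMS at 490 nm. Both values were derived by logarithmic interpolation from dose-response curves.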

The next series concerns Poliovirus 1. The series is described as follows: Antiviral activity against poliovirus type-1 Sabin. Particulars: Enterovirus C. The format is functional, organism-based.
For series [4], the system named is Human immunodeficiency virus 1. The series is described as follows: Antiviral activity against HIV1. It counts as functional, organism-based.
The test system of the next series is Human alphaherpesvirus 1. The series is described as follows: Antiviral activity against HSV1 F. It counts as functional, organism-based. Particulars: Human alphaherpesvirus 1, F.
For series [5], the system named is Vesicular stomatitis virus. Briefly: Antiviral activity against Vesicular stomatitis virus type-1 Indiana. The format is functional, organism-based.

For 15 compounds, CC50, EC50 and selectivity ratio results are on record in ChEMBL document CHEMBL1140965, “New 1-indanone thiosemicarbazone derivatives active against BVDV” (Eur J Med Chem, 2008).

SMILES strings stand for the structures.

As to `Cc1cc(C)c2c(c1)CC/C2=N\NC(N)=S`, the CC50 (as a rule, the concentration at which the toxic effect on the cells reaches its halfway point) at 72 h in series [1] is 51.7 µM. This lies in the double-digit micromolar range.

`COc1ccc2c(c1)/C(=N/NC(N)=S)CC2` yielded a CC50 at 72 h in series [1] of 106 µM. Besides, the EC50 (usually the concentration that produces a half-maximal response) in series [2] worked out at 26 µM. In addition, the selectivity ratio in series [3] was 4.09.

In turn, `Cc1cccc2c1CC/C2=N\NC(N)=S` had a CC50 at 72 h in series [1] of 165 µM. The EC50 in series [2] is 8.13 µM. Moreover, the selectivity ratio in series [3] was determined as 20.3.

Compound `NC(=O)c1ncn([C@@H]2O[C@H](CO)[C@@H](O)[C@H]2O)n1` [RIBAVIRIN] displayed a CC50 at 72 h in series [1] of 54 µM. For the same compound, the EC50 in series [2] came to 4.62 µM.

The compound `Cc1cc2c(c(C)c1Cl)CC/C2=N\NC(N)=S` yielded a CC50 at 72 h in series [1] of 72.5 µM. The EC50 in series [2] was more than 11.1 µM. The selectivity ratio in series [3] was less than 6.53.

`Cc1cc2c(c(C)c1Cl)/C(=N/NC(N)=S)CC2`: the CC50 at 72 h in series [1] amounted to 80.7 µM. Further, the EC50 in series [2] was determined as 7.4 µM. Further, in series [3], the selectivity ratio came to 10.9.

Compound `COc1ccc2c(c1)CC/C2=N\NC(N)=S` showed a CC50 at 72 h in series [1] of 149 µM. For the same compound, the EC50 in series [2] was 18.8 µM. In series [3], the selectivity ratio is 7.93.

`Cc1ccc2c(c1)CC/C2=N\NC(N)=S`: in series [1], half-maximal cytotoxicity (CC50 at 72 h) was put at 130 µM. Further, the EC50 in series [2] turned out to be 6.48 µM. Besides, the selectivity ratio in series [3] is 20.1.

As for `Cc1cc(C)c2c(c1Br)CC/C2=N\NC(N)=S`, in series [1], the midpoint of cytotoxicity, the CC50 at 72 h, lay at 139 µM. Also, in series [2], the EC50 came out at 8.94 µM. Moreover, the selectivity ratio in series [3] was 15.5.

For `NC(=S)N/N=C1\CCc2cc(Br)ccc21`, in series [1], the CC50 at 72 h is more than 15 µM. For the same compound, the EC50 in series [2] was 1.81 µM. Also, the selectivity ratio in series [3] was more than 8.29.

Take `NC(=S)N/N=C1\CCc2cc(Cl)ccc21`: the CC50 at 72 h in series [1] is more than 27 µM. The half-maximal effective concentration (EC50) in series [2] worked out at 8.8 µM. For the same compound, the selectivity ratio in series [3] was more than 3.07.

In the case of `COc1cccc2c1CC/C2=N\NC(N)=S`, the CC50 at 72 h in series [1] came to 822 µM. Moreover, the EC50 in series [2] stood at 242 µM. Also, the selectivity ratio in series [3] is 3.39.

With `NC(=S)N/N=C1\CCc2ccccc21`, it took 156 µM to reach half-maximal cytotoxicity in series [1] (CC50 at 72 h). Besides, in series [2], the EC50 amounted to 18.1 µM. Besides, in series [3], the selectivity ratio came to 8.6.

In turn, `COc1ccc2c(c1OC)CC/C2=N\NC(N)=S` displayed a CC50 at 72 h in series [1] of 141 µM. In series [2], the EC50 turned out to be 11.5 µM. Besides, the selectivity ratio in series [3] is 12.2.

In the case of `COc1cc2c(cc1OC)/C(=N/NC(N)=S)CC2`, the CC50 at 72 h in series [1] is 140 µM. The EC50 with Poliovirus 1 is 64 µM; in series [2], 1.75 µM; in series [4], more than 38 µM; with Human alphaherpesvirus 1, more than 64 µM; in series [5], more than 75.5 µM. Also, the selectivity ratio in series [3] is 80.3.
